One block for each compound: values may come before it.
Experiments:
[1] = Partition coefficient (logP); format: physicochemical; details: octanol/water
Method in brief: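 Octanol/water log P estimated from log k'w measured by reversed-phase HPLC (Minick method) on a C8 silica column.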

[2] = target: T1, Alpha-fetoprotein (Rattus norvegicus) (UniProt P02773); assay: Relative binding affinity for Alphafetoprotein
T1 sequence (whole entry): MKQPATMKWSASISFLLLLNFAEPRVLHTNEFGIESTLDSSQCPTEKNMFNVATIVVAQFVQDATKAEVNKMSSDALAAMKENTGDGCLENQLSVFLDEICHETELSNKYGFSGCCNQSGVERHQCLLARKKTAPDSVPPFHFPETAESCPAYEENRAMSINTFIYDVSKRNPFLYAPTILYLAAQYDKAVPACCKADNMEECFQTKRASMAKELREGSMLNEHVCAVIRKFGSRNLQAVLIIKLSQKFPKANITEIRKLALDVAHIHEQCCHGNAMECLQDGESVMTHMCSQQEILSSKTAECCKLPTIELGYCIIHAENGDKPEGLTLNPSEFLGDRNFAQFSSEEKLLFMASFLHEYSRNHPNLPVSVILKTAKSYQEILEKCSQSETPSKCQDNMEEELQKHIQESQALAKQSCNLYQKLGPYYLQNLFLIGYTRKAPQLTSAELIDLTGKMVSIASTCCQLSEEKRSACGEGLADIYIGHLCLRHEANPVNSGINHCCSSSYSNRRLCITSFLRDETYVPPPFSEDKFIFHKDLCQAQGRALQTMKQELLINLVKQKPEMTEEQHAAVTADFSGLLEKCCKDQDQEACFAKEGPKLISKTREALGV

[3] = target: T2, Sex hormone-binding globulin (Homo sapiens) (UniProt P04278); assay: Relative binding affinity against sex steroid binding protein (SBP)
T2 sequence (whole entry): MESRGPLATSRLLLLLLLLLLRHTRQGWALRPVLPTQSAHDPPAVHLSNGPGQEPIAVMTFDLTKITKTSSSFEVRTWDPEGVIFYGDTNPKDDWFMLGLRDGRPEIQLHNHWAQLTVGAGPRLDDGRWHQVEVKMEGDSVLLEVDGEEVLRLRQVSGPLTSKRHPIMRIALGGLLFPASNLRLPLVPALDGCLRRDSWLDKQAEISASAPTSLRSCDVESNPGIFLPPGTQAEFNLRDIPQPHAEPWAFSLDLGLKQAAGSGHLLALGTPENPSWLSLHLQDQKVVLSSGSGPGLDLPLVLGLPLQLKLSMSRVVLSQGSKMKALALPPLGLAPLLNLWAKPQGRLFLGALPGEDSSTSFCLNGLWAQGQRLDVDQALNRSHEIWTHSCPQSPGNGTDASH

[4] = target: T3, Estrogen receptor (Rattus norvegicus) (UniProt P06211+Q62986)
[5] = target: T3, Estrogen receptor (Rattus norvegicus); remark: listed apart in the source
Rattus norvegicus [6] = assay: Tested in vivo for the biodistribution in rat uterus/blood at 1 hour after intravenous dose of 50 microCi of the drug and 15 ug of estradiol; format: ADME, organism-based
Method in brief: (§1)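 Female Sprague-Dawley rats, 25 days old (~40–53 g), ether-anesthetized, given the 18F-labeled estrogen iv via femoral vein in 10% ethanol saline. […] Others were sacrificed by decapitation at 1 or 3 h. Blood and organs were excised, weighed and gamma counted as % injected dose/g, mean ± SD, typically n = 5 (4–6).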

Rattus norvegicus [7] = assay: Tested in vivo for the biodistribution in rat uterus/muscle after 3 hours following an intravenous dose of 50 microCi of drug in 10%ethanol saline; format: ADME, organism-based, Muscle tissue; method in brief: as §1
Rattus norvegicus [8] = assay: Tested in vivo for the biodistribution in rat uterus/muscle at 1 hour after intravenous dose of 50 microCi of drug in 10%ethanol saline; format: ADME, organism-based, Muscle tissue; method in brief: as §1
Rattus norvegicus [9] = assay: Tested in vivo for the biodistribution in rat uterus/muscle at 1 hour after intravenous dose of 50 microCi of the drug and 15 ug of estradiol; format: ADME, organism-based, Muscle tissue; method in brief: as §1
Rattus norvegicus [10] = assay: Tested in vivo for the biodistribution in blood of female rat after 3 hours following an intravenous dose of 50 microCi of drug in 10%ethanol saline; format: ADME, organism-based
Method in brief: (§2)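 Ether-anesthetized 25-day-old female Sprague-Dawley rats (~40–53 g) got the [18F] tracer in 10% ethanol saline via femoral vein. Rats were decapitated at 1 or 3 h, and blood and organs were weighed and gamma-counted. Values are % injected dose/g as mean ± SD, n = 5 per time point.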

Rattus norvegicus [11] = assay: Tested in vivo for the biodistribution in rat bone at 1 hour after intravenous dose of 50 microCi of drug in 10%ethanol saline; format: ADME, organism-based, Bone element; method in brief: as §2
Rattus norvegicus [12] = assay: Tested in vivo for the biodistribution in rat bone at 1 hour after intravenous dose of 50 microCi of the drug and 15 ug of estradiol; format: ADME, organism-based, Bone element
Rattus norvegicus [13] = assay: Tested in vivo for the biodistribution in rat fat after 3 hours following an intravenous dose of 50 microCi of drug in 10%ethanol saline; format: ADME, organism-based, Adipose tissue; method in brief: as §2
Rattus norvegicus [14] = assay: Tested in vivo for the biodistribution in rat ovaries after 3 hours following an intravenous dose of 50 microCi of drug in 10%ethanol saline; format: ADME, organism-based, Female gonad
Method in brief: (§3)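 Immature (25-day-old) female Sprague-Dawley rats, ether-anesthetized, given the fluorine-18-labeled estrogen by femoral vein injection in 10% ethanol saline. […] Other groups were killed by decapitation at 1 or 3 h. Blood and organs were weighed and gamma-counted. Data are % injected dose/g, mean ± SD, typically n = 5 per group.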

Rattus norvegicus [15] = assay: Tested in vivo for the biodistribution in rat ovaries at 1 hour after intravenous dose of 50 microCi of drug in 10%ethanol saline; format: ADME, organism-based, Female gonad; method in brief: as §3
Rattus norvegicus [16] = assay: Tested in vivo for the biodistribution in rat ovaries at 1 hour after intravenous dose of 50 microCi of the drug and 15 ug of estradiol; format: ADME, organism-based, Female gonad; method in brief: as §3
Rattus norvegicus [17] = assay: Tested in vivo for the biodistribution in rat muscle after 3 hours following an intravenous dose of 50 microCi of drug in 10%ethanol saline; format: ADME, organism-based, Muscle tissue; method in brief: as §3
Rattus norvegicus [18] = assay: Tested in vivo for the biodistribution in rat muscle at 1 hour after intravenous dose of 50 microCi of drug in 10%ethanol saline; format: ADME, organism-based, Muscle tissue; method in brief: as §3
Rattus norvegicus [19] = assay: Tested in vivo for the biodistribution in rat muscle at 1 hour after intravenous dose of 50 microCi of the drug and 15 ug of estradiol; format: ADME, organism-based, Muscle tissue; method in brief: as §3
Rattus norvegicus [20] = assay: Tested in vivo for the biodistribution in rat thymus after 3 hours following an intravenous dose of 50 microCi of drug in 10%ethanol saline; format: ADME, organism-based; method in brief: as §3
Rattus norvegicus [21] = assay: Tested in vivo for the biodistribution in rat thymus at 1 hour after intravenous dose of 50 microCi of drug in 10%ethanol saline; format: ADME, organism-based; method in brief: as §3
Rattus norvegicus [22] = assay: Tested in vivo for the biodistribution in rat thymus at 1 hour after intravenous dose of 50 microCi of the drug and 15 ug of estradiol; format: ADME, organism-based; method in brief: as §3
Rattus norvegicus [23] = assay: Tested in vivo for the biodistribution in rat uterus after 3 hours following an intravenous dose of 50 microCi of drug in 10%ethanol saline; format: ADME, organism-based; method in brief: as §3
Rattus norvegicus [24] = assay: Tested in vivo for the biodistribution in rat uterus at 1 hour after intravenous dose of 50 microCi of drug in 10%ethanol saline; format: ADME, organism-based; method in brief: as §1
Rattus norvegicus [25] = assay: Tested in vivo for the biodistribution in rat uterus at 1 hour after intravenous dose of 50 microCi of the drug and 15 ug of estradiol; format: ADME, organism-based; method in brief: as §1
Rattus norvegicus [26] = assay: Tested in vivo for the biodistribution in rat uterus/blood after 3 hours following an intravenous dose of 50 microCi of drug in 10%ethanol saline; format: ADME, organism-based; method in brief: as §1
Rattus norvegicus [27] = assay: Tested in vivo for the biodistribution in blood of female rat at 1 hour after intravenous dose of 50 microCi of drug in 10%ethanol saline; format: ADME, organism-based; method in brief: as §2
Rattus norvegicus [28] = assay: Tested in vivo for the biodistribution in blood of female rat at 1 hour after intravenous dose of 50 microCi of the drug and 15 u g of estradiol; format: ADME, organism-based
Rattus norvegicus [29] = assay: Tested in vivo for the biodistribution in rat bone after 3 hours following an intravenous dose of 50 microCi of drug in 10%ethanol saline; format: ADME, organism-based, Bone element; method in brief: as §2
Rattus norvegicus [30] = assay: Tested in vivo for the biodistribution in rat fat at 1 hour after intravenous dose of 50 microCi of drug in 10%ethanol saline; format: ADME, organism-based, Adipose tissue; method in brief: as §2
Rattus norvegicus [31] = assay: Tested in vivo for the biodistribution in rat fat at 1 hour after intravenous dose of 50 microCi of the drug and 15 ug of estradiol; format: ADME, organism-based, Adipose tissue
Rattus norvegicus [32] = assay: Tested in vivo for the biodistribution in rat kidney after 3 hours following an intravenous dose of 50 microCi of drug in 10%ethanol saline; format: ADME, organism-based; method in brief: as §2
Rattus norvegicus [33] = assay: Tested in vivo for the biodistribution in rat kidney at 1 hour after intravenous dose of 50 microCi of drug in 10%ethanol saline; format: ADME, organism-based; method in brief: as §2
Rattus norvegicus [34] = assay: Tested in vivo for the biodistribution in rat kidney at 1 hour after intravenous dose of 50 microCi of the drug and 15 u g of estradiol; format: ADME, organism-based; method in brief: as §3
Rattus norvegicus [35] = assay: Tested in vivo for the biodistribution in rat liver after 3 hours following an intravenous dose of 50 microCi of drug in 10%ethanol saline; format: ADME, organism-based; method in brief: as §3
Rattus norvegicus [36] = assay: Tested in vivo for the biodistribution in rat liver at 1 hour after intravenous dose of 50 microCi of drug in 10%ethanol saline; format: ADME, organism-based; method in brief: as §3
Rattus norvegicus [37] = assay: Tested in vivo for the biodistribution in rat liver at 1 hour after intravenous dose of 50 microCi of the drug and 15 u g of estradiol; format: ADME, organism-based; method in brief: as §3
Rattus norvegicus [38] = assay: Tested in vivo for the biodistribution in rat uterus/blood at 1 hour after intravenous dose of 50 microCi of drug in 10%ethanol saline; format: ADME, organism-based; method in brief: as §1

logP [1]: 3.9 | relative binding affinity (RBA) [2]: 1.21 | relative binding affinity (RBA) [3]: 40.8 | NSB [4]: 2.1 | BSI [5]: 648
Compound: CCC1C[C@]2(C)[C@@H](O)CC[C@H]2[C@@H]2CCc3cc(O)ccc3[C@@H]12 (stereo partly drawn)

Injected (Rattus norvegicus [6]): 7.52% | Injected (Rattus norvegicus [7]): 32.76% | Injected (Rattus norvegicus [8]): 24.31% | Injected (Rattus norvegicus [9]): 5.25% | Injected (Rattus norvegicus [10]): 0.101% | Injected (Rattus norvegicus [11]): 1.384% | Injected (Rattus norvegicus [12]): 1.477% | Injected (Rattus norvegicus [13]): 0.858% | Injected (Rattus norvegicus [14]): 3.51% | Injected (Rattus norvegicus [15]): 5.2% | Injected (Rattus norvegicus [16]): 1.661% | Injected (Rattus norvegicus [17]): 0.389% | Injected (Rattus norvegicus [18]): 0.739% | Injected (Rattus norvegicus [19]): 0.525% | Injected (Rattus norvegicus [20]): 0.454% | Injected (Rattus norvegicus [21]): 0.852% | Injected (Rattus norvegicus [22]): 0.44% | Injected (Rattus norvegicus [23]): 12.99% | Injected (Rattus norvegicus [24]): 18.26% | Injected (Rattus norvegicus [25]): 2.548% | Injected (Rattus norvegicus [26]): 129.8% | Injected (Rattus norvegicus [27]): 0.284% | Injected (Rattus norvegicus [28]): 0.38% | Injected (Rattus norvegicus [29]): 2.007% | Injected (Rattus norvegicus [30]): 1.538% | Injected (Rattus norvegicus [31]): 0.679% | Injected (Rattus norvegicus [32]): 0.973% | Injected (Rattus norvegicus [33]): 1.961% | Injected (Rattus norvegicus [34]): 1.038% | Injected (Rattus norvegicus [35]): 2.129% | Injected (Rattus norvegicus [36]): 3.244% | Injected (Rattus norvegicus [37]): 3.708% | logP [1]: 2.87 | relative binding affinity (RBA) [2]: < 0.01 | relative binding affinity (RBA) [3]: 0.037 | Injected (Rattus norvegicus [38]): 66.26% | NSB [4]: 0.67 | BSI [5]: 116
Compound: C#C[C@]1(O)[C@@H](F)C[C@H]2[C@@H]3CCc4cc(O)ccc4[C@H]3[C@@H](OC)C[C@@]21C
